From ChEMBL document CHEMBL4699545, “Non-cytotoxic 1,2,3-triazole tethered fused heterocyclic ring derivatives display Tax protein inhibition and impair HTLV-1 infected cells” (Bioorg Med Chem, 2020)
Calls of active or inactive are those of the source. No cut-off for these calls is given here.

Tests used:
MT2 [1] = assay: Cell cycle arrest in human MT2 cells infected with HTLV-1 assessed as accumulation at G0/G1 phase at 50 uM incubated for 72 hrs by RNaseA/propidium iodide staining based FACSCalibur flow cytometry; format: functional
Procedure, shortened: (§1)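 MT-2 cells (3 × 10⁵/well) exposed to compound (300 µM stock, 100 µl added to 500 µl cells) for 72 h at 37 °C, 5% CO₂. Cells were PBS-washed and fixed in ice-cold 70% ethanol overnight at -20 °C, then RNase A treated 30 min at 37 °C and PI stained. 10,000 events were acquired and phase percentages modelled. Triplicate, mean ± SD; one-way ANOVA/Tukey versus 0.5% DMSO.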

MT2 [2] = assay: Cytotoxicity against human MT2 cells infected with HTLV-1 assessed as reduction in metabolic activity at 50 uM incubated for 72 hrs in presence of resazurin by resazurin reduction method relative to control; format: functional
Procedure, shortened: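 MT-2 cells incubated with compound at a final 50 µM in 0.5% DMSO for 72 h at 37 °C, 5% CO₂. Resazurin (10 µM) was added for the final 4 h and fluorescence read at 590 nm; medium-only wells gave background. RFU normalized between 0.5% DMSO (0) and 20 µM etoposide (100) controls. Three independent days.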

MT2 [3] = assay: Cell cycle arrest in human MT2 cells infected with HTLV-1 assessed as accumulation at G2/M phase at 50 uM incubated for 72 hrs by RNaseA/propidium iodide staining based FACSCalibur flow cytometry; format: functional; procedure, shortened: as §1
MT2 [4] = assay: Cell cycle arrest in human MT2 cells infected with HTLV-1 assessed as accumulation at S phase at 50 uM incubated for 72 hrs by RNaseA/propidium iodide staining based FACSCalibur flow cytometry; format: functional; procedure, shortened: as §1
MT2 [5] = assay: Induction of apoptosis in human MT2 cells infected with HTLV-1 at 50 uM measured after 72 hrs by annexinV-Cy5/propidium iodide staining based FACSCalibur flow cytometry (reference value: 18.7 +/- 5.33 %); format: functional
Procedure, shortened: (§2)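 MT-2 cells (3 × 10⁵/well) were treated for 72 h at 37 °C, 5% CO₂, then stained with annexin-V Cy5/PI per kit. Within an FSC/SSC live-cell gate, total annexin-V⁺ cells (early PI⁻ plus late PI⁺) were counted by flow cytometry. 0.5% DMSO served as negative control and etoposide 20 µM as positive. Triplicate, mean ± SD, ANOVA/Tukey.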

MT2 [6] = assay: Induction of apoptosis in human MT2 cells infected with HTLV-1 at 50 uM measured after 72 hrs by annexinV-Cy5/propidium iodide staining based FACSCalibur flow cytometry; format: functional, cell-based; procedure, shortened: as §2
Huh-7 = assay: Cytotoxicity against human Huh-7 cells assessed as reduction in cell viability by measuring viability index at 50 uM after 72 hrs in presence of resazurin by resazurin reduction method; format: cell-based; details: huh-7, 72 h
Procedure, shortened: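 Huh-7 cells (3.6 × 10⁴ cells/mL) were exposed to twofold serial dilutions in PBS, 10 points from 50 µM, for 72 h at 37 °C, 5% CO₂. Resazurin (10 µM) was added for the final 4 h and fluorescence read. Viability = RFU treated / mean RFU of 0.5% DMSO wells.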

MT2 [7] = assay: Induction of apoptosis in human MT2 cells infected with HTLV-1 assessed as activation of caspase-3/7 at 50 uM measured after 72 hrs by CellEvent caspase 3/7 green detection reagent based assay; format: functional, cell-based
Procedure, shortened: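 MT-2 cells (3 × 10⁵/well) were exposed to compound (300 µM stock, 100 µl into 500 µl) for 72 h at 37 °C, 5% CO₂. CellEvent caspase-3/7 green reagent was added for 45 min at room temperature in the dark. 10,000 events were acquired, and the percentage of active caspase-3/7⁺ cells was taken within an FSC/SSC live-cell gate. Triplicate, mean ± SD, ANOVA/Tukey versus 0.5% DMSO.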

[8] = Effect on HTLV-1 Tax expression in lentiviral pLVX-TET3G transduced human Jurkat LTR-GFP inducible Tax assessed as doxycyclin-treated GFP negative PI positive dead cells at 50 uM after 72 hrs by flow cytometry (reference value: 16.82 +/- 3.37 %)
MT2 [9] = assay: Cell cycle arrest in human MT2 cells infected with HTLV-1 assessed as accumulation at G2/M phase at 20 uM incubated for 72 hrs by RNaseA/propidium iodide staining based FACSCalibur flow cytometry; format: functional
Procedure, shortened: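 Etoposide 20 µM used as reference in MT-2 cell cycle assay: 3 × 10⁵ cells/well, 72 h at 37 °C. Ethanol fixation (70%, overnight -20 °C), RNase A 30 min at 37 °C, then PI staining. 10,000 events acquired by flow cytometry and G0/G1, S and G2/M fractions modelled. Triplicate, mean ± SD.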

MT2 [10] = assay: Cytotoxicity against human MT2 cells infected with HTLV-1 assessed as reduction in metabolic activity at 20 uM incubated for 72 hrs in presence of resazurin by resazurin reduction method; format: functional, cell-based
Procedure, shortened: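 Reference etoposide at 20 µM (final, 0.5% DMSO) served as the positive control in the MT-2 resazurin screen. Cells were incubated 72 h, with 10 µM resazurin added for the last 4 h, and fluorescence read at 590 nm. Three independent days.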

Structure (SMILES) | Activity (MT2 [1]) | inhibition at 50 µM (MT2 [2]) | Activity (MT2 [3]) | Activity (MT2 [4]) | Activity (MT2 [5]) | Activity (MT2 [6]) | Growth_index (Huh-7) | Activity (MT2 [7]) | GFP-PI+ dead cells % [8] | Activity (MT2 [9]) | inhibition (MT2 [10])
O=C(Cn1cc(CSc2nc3ccccc3[nH]2)nn1)N1CCN(Cc2ccccc2)CC1 | inactive | ≥ 70% | inactive | inactive |  |  |  |  |  |  | 
Cc1cc(=O)oc2cc(OCc3cn(CC4CCN(Cc5ccccc5)CC4)nn3)ccc12 | inactive | ≥ 70% | inactive | inactive | 39.96% | Active | 0.61 | Active |  |  | 
Clc1ccc2c(NCCn3cc(CNc4ncnc5ccccc45)nn3)ccnc2c1 | inactive | ≥ 70% | inactive | inactive |  | Active | 0 | Active | 44.88% |  | 
c1ccc(CN2CCC(Cn3cc(CNc4ncnc5ccccc45)nn3)CC2)cc1 | inactive | ≥ 70% | inactive | inactive |  |  |  |  |  |  | 
O=C1c2ccccc2C(=O)N1Cc1cn(CCNc2ccnc3cc(Cl)ccc23)nn1 |  | ≥ 70% |  | Active |  |  | 0.85 |  |  |  | 
COc1cc2ncnc(NCc3cn(CC4CCN(Cc5ccccc5)CC4)nn3)c2cc1OC | inactive | ≥ 70% | inactive | inactive |  | Active | 0.65 | Active |  |  | 
COc1cc([C@@H]2c3cc4c(cc3[C@@H](O[C@@H]3O[C@@H]5CO[C@@H](C)O[C@H]5[C@H](O)[C@H]3O)[C@H]3COC(=O)[C@H]23)OCO4)cc(OC)c1O |  |  |  |  |  |  |  |  |  | inactive | Active
COc1cc2ncnc(NCc3cn(CCNc4ccnc5cc(Cl)ccc45)nn3)c2cc1OC | inactive | ≥ 70% | inactive | inactive |  | Active | 0 | Active | 90.98% |  | 
O=C(Cn1cc(CNc2ncnc3ccccc23)nn1)N1CCN(Cc2ccccc2)CC1 | inactive | ≥ 70% | inactive | inactive |  |  |  |  |  |  | 
